Experimental data from ChEMBL document CHEMBL1146929, “Biological evaluation of a multi-targeted small molecule inhibitor of tumor-induced angiogenesis” (Bioorg Med Chem Lett, 2006).

How the values were obtained:
[1] = molecular target: Platelet-derived growth factor receptor (Homo sapiens, UniProt P09619+P16234); assay: Inhibitory activity against recombinant human PDGFR; type: protein-complex assay
[2] = molecular target: Protein kinase C alpha type (Homo sapiens, UniProt P17252); assay: Inhibitory activity against PKC alpha
How it was run: (§1)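 IMAP homogeneous fluorescence-polarisation kinase assay: phosphorylated fluorescent peptide substrate binds immobilised metal beads, read as kinase activity. Reactions run at ATP three times the Km for each enzyme.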

[3] = system: HUVEC; assay: Inhibitory activity against bFGF-induced proliferation of HUVEC cells; type: functional, cell-based; settings: Homo sapiens
How it was run: (§2)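 HUVECs were grown to subconfluence, serum-starved for 24 h, then given compound for 2 h before stimulation with 20 ng/mL VEGF or 5 ng/mL bFGF. BrdU label was added after 20 h with compound. Incorporation was read 4 h later with a peroxidase anti-BrdU antibody and colorimetric detection. IC50 came from a single experiment in duplicate.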

[4] = molecular target: T1, Serine/threonine-protein kinase Sgk1 (Homo sapiens, UniProt O00141); assay: Inhibitory activity against SGK
T1 sequence (O00141 whole entry): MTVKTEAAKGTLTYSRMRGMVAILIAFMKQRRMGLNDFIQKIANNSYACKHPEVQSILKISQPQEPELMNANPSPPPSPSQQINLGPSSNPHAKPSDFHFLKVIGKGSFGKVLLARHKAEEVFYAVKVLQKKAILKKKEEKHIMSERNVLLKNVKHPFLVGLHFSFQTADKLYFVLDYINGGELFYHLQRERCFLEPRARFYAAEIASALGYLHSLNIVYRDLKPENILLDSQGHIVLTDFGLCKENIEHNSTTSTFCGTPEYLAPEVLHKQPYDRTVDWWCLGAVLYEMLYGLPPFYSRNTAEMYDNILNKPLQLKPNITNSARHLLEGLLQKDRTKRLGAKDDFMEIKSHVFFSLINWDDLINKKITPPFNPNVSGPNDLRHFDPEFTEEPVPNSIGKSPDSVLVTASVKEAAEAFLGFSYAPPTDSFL
How it was run: (§3)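 IMAP fluorescence-polarization kinase assay: phosphorylated fluorescent peptide substrate binds immobilized metal beads, giving a measure of kinase activity. Reactions were run with ATP at three times the Km of each kinase.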

[5] = system: Mus musculus; assay: Inhibition of VEGF-induced corneal angiogenesis in C57/BL6 mice at 50 mg/kg, po after 7 days; type: functional; settings: C57/BL6, Cornea, 168 h
How it was run: (§4)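 VEGF-containing pellets were implanted in the cornea of C57/BL6 mice. Cohorts were dosed orally bid at 12.5, 50 or 200 mg/kg for 7 days, after which the area of corneal angiogenesis (mm2) was quantified against vehicle. Body weight was monitored throughout.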

[6] = molecular target: RAC-alpha serine/threonine-protein kinase (Homo sapiens, UniProt P31749); assay: Inhibitory activity against AKT; how it was run: as §3
[7] = Half life in nude mice at 10 mg/kg, iv; type: ADME, organism-based; design: dose 10 mg/kg, route intravenous; settings: mouse, in vivo
How it was run: (§5)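 Single doses given iv and orally. Mice (athymic nude) received 10 mg/kg iv, with bleeds at 1, 5, 15, 30 min and 1-24 h, and 50 or 200 mg/kg po, with bleeds at 5 min-24 h. Wistar rats received 5 mg/kg iv through a femoral arterial catheter, with jugular bleeds to 24 h, and 50 or 200 mg/kg po, with bleeds to 48 h. The iv vehicle was 2% DMA/10% PEG400/88% of 40% HPBCD and the oral vehicle 2% Klucel LF/0.1% Tween 80. EDTA plasma was assayed by LC-MS/MS against a calibration of 1-2000 ng/mL.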

[8] = AUC in Wistar rat at 200 mg/kg, po; type: ADME, organism-based; design: dose 200 mg/kg, route oral; settings: plasma; how it was run: as §5
[9] = Clearance in Wistar rat at 5 mg/kg, iv; type: ADME, organism-based; design: dose 5 mg/kg, route intravenous; settings: in vivo; how it was run: as §5
[10] = molecular target: T2, Ephrin type-B receptor 3 (Homo sapiens, UniProt P54753); assay: Inhibitory activity against EphB3; how it was run: as §3
T2 sequence (P54753 whole entry): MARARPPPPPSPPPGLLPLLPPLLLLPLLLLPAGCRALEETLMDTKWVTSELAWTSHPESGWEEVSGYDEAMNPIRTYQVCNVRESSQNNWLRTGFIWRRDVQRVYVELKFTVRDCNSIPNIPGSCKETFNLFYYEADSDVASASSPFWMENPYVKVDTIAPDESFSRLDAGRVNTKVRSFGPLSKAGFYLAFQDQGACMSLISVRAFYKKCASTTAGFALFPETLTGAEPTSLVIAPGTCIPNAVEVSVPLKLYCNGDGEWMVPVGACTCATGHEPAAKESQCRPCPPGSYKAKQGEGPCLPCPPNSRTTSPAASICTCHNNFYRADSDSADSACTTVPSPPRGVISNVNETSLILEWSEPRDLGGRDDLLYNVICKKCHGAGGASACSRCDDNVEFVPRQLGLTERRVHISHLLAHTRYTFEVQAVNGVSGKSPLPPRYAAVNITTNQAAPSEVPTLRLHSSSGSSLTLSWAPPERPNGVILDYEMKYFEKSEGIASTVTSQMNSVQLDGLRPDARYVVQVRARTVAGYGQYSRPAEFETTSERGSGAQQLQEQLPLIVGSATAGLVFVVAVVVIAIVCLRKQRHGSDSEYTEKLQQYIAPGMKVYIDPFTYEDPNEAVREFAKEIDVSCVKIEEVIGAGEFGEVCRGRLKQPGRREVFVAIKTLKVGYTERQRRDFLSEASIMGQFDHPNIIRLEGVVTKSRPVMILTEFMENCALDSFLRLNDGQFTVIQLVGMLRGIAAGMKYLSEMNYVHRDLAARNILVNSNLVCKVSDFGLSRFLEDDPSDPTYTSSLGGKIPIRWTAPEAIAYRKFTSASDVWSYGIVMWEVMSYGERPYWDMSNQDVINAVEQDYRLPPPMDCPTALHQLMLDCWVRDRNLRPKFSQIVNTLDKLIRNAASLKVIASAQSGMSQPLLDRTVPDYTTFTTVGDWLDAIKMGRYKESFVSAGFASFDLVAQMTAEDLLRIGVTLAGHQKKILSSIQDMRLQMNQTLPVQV

[11] = Cmax in Wistar rat at 50 mg/kg, po; type: ADME, organism-based; design: dose 50 mg/kg, route oral; settings: in vivo; how it was run: as §5
[12] = molecular target: Protein kinase C delta type (Homo sapiens, UniProt Q05655); assay: Inhibitory activity against PKC delta; how it was run: as §3
[13] = Volume of distribution in Wistar rat at 5 mg/kg, iv; type: ADME, organism-based; design: dose 5 mg/kg, route intravenous; settings: in vivo, read-out: Vdss; how it was run: as §5
[14] = system: Mus musculus; assay: Inhibition of tumor growth in nude mice implanted with H460a cells at 100 mg/kg, po after 28 days; type: functional; settings: 672 h
[15] = system: HUVEC; assay: Inhibitory activity against VEGF-induced proliferation of HUVEC cells; type: functional, cell-based; settings: Homo sapiens; how it was run: as §2
[16] = AUC in Wistar rat at 50 mg/kg, po; type: ADME, organism-based; design: dose 50 mg/kg, route oral; settings: plasma; how it was run: as §5
[17] = molecular target: Mitogen-activated protein kinase 1 (Homo sapiens, UniProt P28482); assay: Inhibitory activity against Erk2; how it was run: as §1
[18] = molecular target: Vascular endothelial growth factor receptor 2 (Homo sapiens, UniProt P35968); assay: Inhibitory activity against recombinant human KDR
[19] = Half life in Wistar rat at 5 mg/kg, iv; type: ADME, organism-based; design: dose 5 mg/kg, route intravenous; settings: in vivo; how it was run: as §5
[20] = Cmax in Wistar rat at 200 mg/kg, po; type: ADME, organism-based; design: dose 200 mg/kg, route oral; settings: in vivo; how it was run: as §5
[21] = Half life in Wistar rat at 200 mg/kg, po; type: ADME, organism-based; design: dose 200 mg/kg, route oral; settings: in vivo; how it was run: as §5
[22] = AUC in nude mice at 10 mg/kg, iv; type: ADME, organism-based; design: dose 10 mg/kg, route intravenous; settings: mouse, plasma; how it was run: as §5
[23] = Half life in nude mice at 200 mg/kg, po; type: ADME, organism-based; design: dose 200 mg/kg, route oral; settings: mouse, in vivo; how it was run: as §5
[24] = system: NCI-H460; assay: Antiproliferative activity against H460a by MTT assay; type: functional, cell-based; settings: Homo sapiens
How it was run: (§6)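 Exponentially growing HCT116 or H460a tumor cells were plated and held overnight at 37 C before compound was added. Proliferation was read as MTT formazan formation during a 2.5 h incubation 6 days after plating. IC50 came from a single experiment run in duplicate.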

[25] = AUC in nude mice at 200 mg/kg, po; type: ADME, organism-based; design: dose 200 mg/kg, route oral; settings: mouse, plasma; how it was run: as §5
[26] = molecular target: cAMP-dependent protein kinase (PKA) (Homo sapiens, UniProt P22694+P17612+P22612); assay: Inhibitory activity against PKA; type: protein assay; how it was run: as §3
[27] = Clearance in nude mice at 10 mg/kg, iv; type: ADME, organism-based; design: dose 10 mg/kg, route intravenous; settings: mouse, in vivo; how it was run: as §5
[28] = AUC in Wistar rat at 5 mg/kg, iv; type: ADME, organism-based; design: dose 5 mg/kg, route intravenous; settings: plasma; how it was run: as §5
[29] = Cmax in nude mice at 200 mg/kg, po; type: ADME, organism-based; design: dose 200 mg/kg, route oral; settings: mouse, in vivo; how it was run: as §5
[30] = Half life in nude mice at 50 mg/kg, po; type: ADME, organism-based; design: dose 50 mg/kg, route oral; settings: mouse, in vivo; how it was run: as §5
[31] = molecular target: Cyclin-dependent kinase 1/cyclin B (Homo sapiens, UniProt P06493); assay: Inhibition of CDK1/cyclinB; type: protein-complex assay; how it was run: as §3
[32] = Half life in Wistar rat at 50 mg/kg, po; type: ADME, organism-based; design: dose 50 mg/kg, route oral; settings: in vivo; how it was run: as §5
[33] = system: Mus musculus; assay: Inhibition of tumor growth in nude mice implanted with H460a cells at 50 mg/kg, po after 28 days; type: functional; settings: 672 h
[34] = system: HCT-116; assay: Antiproliferative activity against HCT116 by MTT assay; type: functional, cell-based; settings: Homo sapiens; how it was run: as §6
[35] = Volume of distribution in nude mice at 10 mg/kg, iv; type: ADME, organism-based; design: dose 10 mg/kg, route intravenous; settings: mouse, in vivo, read-out: Vdss; how it was run: as §5
[36] = Cmax in nude mice at 50 mg/kg, po; type: ADME, organism-based; design: dose 50 mg/kg, route oral; settings: mouse, in vivo; how it was run: as §5
[37] = AUC in nude mice at 50 mg/kg, po; type: ADME, organism-based; design: dose 50 mg/kg, route oral; settings: mouse, plasma; how it was run: as §5
[38] = system: Mus musculus; assay: Inhibition of VEGF-induced corneal angiogenesis in C57/BL6 mice at 200 mg/kg, po after 7 days; type: functional; settings: C57/BL6, Cornea, 168 h; how it was run: as §4
[39] = system: Mus musculus; assay: Inhibition of tumor growth in nude mice implanted with H460a cells at 200 mg/kg, po after 28 days; type: functional; settings: 672 h

Protein kinase C delta type, sequence (Q05655 whole entry): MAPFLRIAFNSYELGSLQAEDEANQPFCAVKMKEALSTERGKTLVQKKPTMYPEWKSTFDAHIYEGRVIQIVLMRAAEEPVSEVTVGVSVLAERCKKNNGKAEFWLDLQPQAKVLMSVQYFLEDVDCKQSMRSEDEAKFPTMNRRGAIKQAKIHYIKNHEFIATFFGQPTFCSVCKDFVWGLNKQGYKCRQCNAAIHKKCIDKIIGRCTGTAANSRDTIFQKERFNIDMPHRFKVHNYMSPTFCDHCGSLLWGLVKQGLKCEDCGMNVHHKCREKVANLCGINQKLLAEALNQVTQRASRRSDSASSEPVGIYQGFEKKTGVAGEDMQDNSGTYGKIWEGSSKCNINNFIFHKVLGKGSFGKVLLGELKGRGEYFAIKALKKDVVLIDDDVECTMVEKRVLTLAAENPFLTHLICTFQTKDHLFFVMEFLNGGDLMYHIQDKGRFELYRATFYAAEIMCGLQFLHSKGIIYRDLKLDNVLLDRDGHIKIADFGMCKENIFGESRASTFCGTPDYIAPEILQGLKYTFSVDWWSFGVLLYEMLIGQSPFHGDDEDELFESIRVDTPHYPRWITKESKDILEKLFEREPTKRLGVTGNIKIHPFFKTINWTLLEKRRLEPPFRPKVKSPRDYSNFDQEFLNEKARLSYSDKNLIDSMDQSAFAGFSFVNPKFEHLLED
Mitogen-activated protein kinase 1, sequence (P28482 whole entry): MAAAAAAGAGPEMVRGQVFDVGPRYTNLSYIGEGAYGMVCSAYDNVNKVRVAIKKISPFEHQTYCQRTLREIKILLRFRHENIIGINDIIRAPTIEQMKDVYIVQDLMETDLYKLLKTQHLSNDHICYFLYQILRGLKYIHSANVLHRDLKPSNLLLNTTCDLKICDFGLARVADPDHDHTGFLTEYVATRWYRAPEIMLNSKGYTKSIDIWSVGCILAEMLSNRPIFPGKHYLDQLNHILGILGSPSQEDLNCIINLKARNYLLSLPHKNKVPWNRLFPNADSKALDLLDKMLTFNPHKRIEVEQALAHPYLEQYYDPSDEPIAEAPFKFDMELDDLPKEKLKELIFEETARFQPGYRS
RAC-alpha serine/threonine-protein kinase, sequence (P31749 whole entry): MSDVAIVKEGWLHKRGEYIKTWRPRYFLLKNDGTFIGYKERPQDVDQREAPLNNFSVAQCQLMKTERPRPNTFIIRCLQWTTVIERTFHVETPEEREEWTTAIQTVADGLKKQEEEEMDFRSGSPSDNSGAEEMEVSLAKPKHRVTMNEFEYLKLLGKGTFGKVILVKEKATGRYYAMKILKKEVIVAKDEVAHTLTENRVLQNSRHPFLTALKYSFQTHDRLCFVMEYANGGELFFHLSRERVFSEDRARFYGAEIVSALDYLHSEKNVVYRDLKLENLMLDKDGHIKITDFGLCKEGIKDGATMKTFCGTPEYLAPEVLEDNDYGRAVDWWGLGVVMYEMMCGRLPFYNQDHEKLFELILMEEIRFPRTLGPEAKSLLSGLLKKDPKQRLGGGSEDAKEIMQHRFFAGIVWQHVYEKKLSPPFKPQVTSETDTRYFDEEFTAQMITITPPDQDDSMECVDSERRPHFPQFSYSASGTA
Vascular endothelial growth factor receptor 2, sequence (P35968 whole entry): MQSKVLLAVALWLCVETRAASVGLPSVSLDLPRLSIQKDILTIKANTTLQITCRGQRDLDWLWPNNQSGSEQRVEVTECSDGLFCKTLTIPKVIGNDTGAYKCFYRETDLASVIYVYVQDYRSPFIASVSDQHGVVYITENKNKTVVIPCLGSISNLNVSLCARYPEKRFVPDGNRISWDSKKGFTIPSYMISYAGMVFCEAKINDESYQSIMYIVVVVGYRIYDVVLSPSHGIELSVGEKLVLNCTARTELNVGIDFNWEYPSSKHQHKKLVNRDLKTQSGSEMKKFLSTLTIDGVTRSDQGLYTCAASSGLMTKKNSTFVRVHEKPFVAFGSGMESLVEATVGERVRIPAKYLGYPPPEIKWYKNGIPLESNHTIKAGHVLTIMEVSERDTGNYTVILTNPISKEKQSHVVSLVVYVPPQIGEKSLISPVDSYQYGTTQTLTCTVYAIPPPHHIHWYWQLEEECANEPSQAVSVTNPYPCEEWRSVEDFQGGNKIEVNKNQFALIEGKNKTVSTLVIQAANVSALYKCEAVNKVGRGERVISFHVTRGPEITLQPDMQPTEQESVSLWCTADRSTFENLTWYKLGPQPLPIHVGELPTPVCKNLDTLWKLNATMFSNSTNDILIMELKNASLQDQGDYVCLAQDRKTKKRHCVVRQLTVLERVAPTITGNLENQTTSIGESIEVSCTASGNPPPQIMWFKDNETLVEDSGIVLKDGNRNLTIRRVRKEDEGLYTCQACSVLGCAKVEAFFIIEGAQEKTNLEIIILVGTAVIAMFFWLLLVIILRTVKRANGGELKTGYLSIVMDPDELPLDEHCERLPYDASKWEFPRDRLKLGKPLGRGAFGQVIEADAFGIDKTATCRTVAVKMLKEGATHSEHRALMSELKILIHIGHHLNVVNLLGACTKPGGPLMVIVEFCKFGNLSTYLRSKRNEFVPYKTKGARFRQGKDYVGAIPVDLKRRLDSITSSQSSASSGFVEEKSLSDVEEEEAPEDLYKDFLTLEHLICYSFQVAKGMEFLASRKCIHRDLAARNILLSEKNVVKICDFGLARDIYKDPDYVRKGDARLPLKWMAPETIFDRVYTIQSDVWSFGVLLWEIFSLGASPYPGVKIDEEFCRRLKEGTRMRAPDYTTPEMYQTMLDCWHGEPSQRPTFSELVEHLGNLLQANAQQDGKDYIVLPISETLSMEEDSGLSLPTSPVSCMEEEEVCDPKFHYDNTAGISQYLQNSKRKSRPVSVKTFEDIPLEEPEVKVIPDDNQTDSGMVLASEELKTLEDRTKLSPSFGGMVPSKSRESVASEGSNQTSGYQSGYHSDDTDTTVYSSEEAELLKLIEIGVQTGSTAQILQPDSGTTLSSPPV

SMILES: COc1ccc(N2Cc3cnc(Nc4ccc(F)cc4)nc3N(C3CC[C@@H](O)C3)C2=O)cc1 (single isomer, unassigned)
- IC50 [1]: 0.083 µM
- IC50 [2]: > 125 µM
- IC50 [3]: 0.149 µM
- IC50 [4]: > 125 µM
- inhibition in vivo at 50 mg/kg [5]: 67%
- IC50 [6]: > 125 µM
- half-life [7]: 2 h
- AUC [8]: 285000 ng·h/mL
- clearance [9]: 32.5 mL/min/kg
- IC50 [10]: 1.25 µM
- Cmax [11]: 3160 ng/mL
- IC50 [12]: > 125 µM
- Vd [13]: 3.7 L/kg
- inhibition in vivo at 100 mg/kg [14]: 87%
- IC50 [15]: 0.035 µM
- AUC [16]: 40900 ng·h/mL
- IC50 [17]: 12.6 µM
- IC50 [18]: 0.05 µM
- half-life [19]: 4.3 h
- Cmax [20]: 10300 ng/mL
- half-life [21]: 7.8 h
- AUC [22]: 12100 ng·h/mL
- half-life [23]: 1.7 h
- IC50 [24]: 2.5 µM
- AUC [25]: 260000 ng·h/mL
- IC50 [26]: 9.01 µM
- clearance [27]: 13.8 mL/min/kg
- AUC [28]: 2770 ng·h/mL
- Cmax [29]: 82600 ng/mL
- half-life [30]: 1.9 h
- IC50 [31]: > 125 µM
- half-life [32]: 5 h
- inhibition in vivo at 50 mg/kg [33]: 78%
- IC50 [34]: 3 µM
- Vd [35]: 1.9 L/kg
- Cmax [36]: 29100 ng/mL
- AUC [37]: 96500 ng·h/mL
- inhibition in vivo at 200 mg/kg [38]: 91%
- inhibition in vivo at 200 mg/kg [39]: 95%
